Assay [1] has as its system MCF7. Put plainly: Induction of apoptosis in human MCF7 ER-positive cells assessed as increase in cleaved caspase-8 levels at 50 to 100 uM after 24 hrs by Western blot analysis. It counts as functional, cell-based. The procedure, abridged: (§1)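 Western blot of whole cells after 24 h exposure (MCF-7 at 50 or 100; MDA-MB-231 at 25 or 50). Probed for cleavage of caspase-8, -9, -3 and PARP, and for Bax and Bcl-2 expression. The Bax:Bcl-2 ratio is derived from the same blots.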
On the technique in general: In western blotting, separated proteins are transferred to a membrane and probed.

For assay [2], the system named is MDA-MB-231. Put plainly: Cytotoxicity against human MDA-MB-231 ER-negative cells assessed as decrease in cell viability after 24 hrs by EZ-Cytox assay. It counts as functional, cell-based.
Assay [3] deals with MCF7. Description: Induction of apoptosis in human MCF7 ER-positive cells assessed as increase in Bax to Bcl-2 ratio at 50 to 100 uM after 24 hrs by Western blot analysis.
Assay [4] concerns MCF7. Put plainly: Cytotoxicity against human MCF7 ER-positive cells assessed as decrease in cell viability after 24 hrs by EZ-Cytox assay. It counts as functional, cell-based.
The subject of assay [5] is MDA-MB-231. Description: Cytotoxicity against human MDA-MB-231 ER-negative cells assessed as cell viability at 100 uM after 24 hrs by EZ-Cytox assay relative to control. The conditions noted are these: MDA-MB-231, 24 h, read-out: Activity. It counts as functional.
Assay [6] has as its system MCF7. Put plainly: Induction of apoptosis in human MCF7 ER-positive cells at 100 uM after 24 hrs by Annexin-V/propidium iodide staining-based cytometry relative to control. It counts as functional. The procedure, abridged:
(§2)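 Cells exposed 24 h (MCF-7 at 50 or 100; MDA-MB-231 at 25 or 50), then stained with Alexa Fluor 488 annexin V conjugate for externalized phosphatidylserine and examined by fluorescence imaging. The read-out is the percentage of annexin-V-positive cells in a total cell count.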

Assay [7] relates to MDA-MB-231. Put plainly: Induction of apoptosis in human MDA-MB-231 ER-negative cells assessed as increase in cleaved caspase-8 levels at 25 to 50 uM after 24 hrs by Western blot analysis. It counts as functional, cell-based. The procedure, abridged: as §1
Assay [8] deals with MCF7. Put plainly: Cytotoxicity against human MCF7 ER-positive cells assessed as cell viability at 100 uM after 24 hrs by EZ-Cytox assay relative to control. It counts as functional. The conditions noted are these: MCF7, 24 h, read-out: Activity.
In assay [9] the test system is MCF7. Put plainly: Cytotoxicity against human MCF7 ER-positive cells assessed as decrease in cell viability at 5 to 100 uM after 24 hrs by EZ-Cytox assay. It counts as functional, cell-based.
For assay [10], the system named is MDA-MB-231. Put plainly: Induction of apoptosis in human MDA-MB-231 ER-negative cells at 50 uM after 24 hrs by Annexin-V/propidium iodide staining-based cytometry relative to control. It counts as functional. The procedure, abridged:
as §2

Assay [11] relates to MCF7. Description: Induction of apoptosis in human MCF7 ER-positive cells assessed as increase in PARP levels at 50 to 100 uM after 24 hrs by Western blot analysis. It counts as functional, cell-based. In short, it runs like this:
as §1

Assay [12] concerns MDA-MB-231. Description: Cytotoxicity against human MDA-MB-231 ER-negative cells assessed as decrease in cell viability at 5 to 100 uM after 24 hrs by EZ-Cytox assay. It counts as functional, cell-based.
Assay [13] relates to MDA-MB-231. Description: Induction of apoptosis in human MDA-MB-231 ER-negative cells assessed as increase in PARP levels at 25 to 50 uM after 24 hrs by Western blot analysis. It counts as functional, cell-based. In short, it runs like this: as §1
The subject of assay [14] is MCF7. Description: Induction of apoptosis in human MCF7 ER-positive cells assessed as increase in cleaved caspase-3 levels at 50 to 100 uM after 24 hrs by Western blot analysis. It counts as functional, cell-based. The procedure, abridged:
as §1

Assay [15] deals with MDA-MB-231. Put plainly: Induction of apoptosis in human MDA-MB-231 ER-negative cells assessed as increase in Bax to Bcl-2 ratio at 25 to 50 uM after 24 hrs by Western blot analysis.
Assay [16] deals with MDA-MB-231. Put plainly: Induction of apoptosis in human MDA-MB-231 ER-negative cells assessed as increase in cleaved caspase-9 levels at 25 to 50 uM after 24 hrs by Western blot analysis. It counts as functional, cell-based. The procedure, abridged: as §1
Assay [17] has as its system MCF7. Description: Induction of apoptosis in human MCF7 ER-positive cells assessed as increase in Bax expression levels at 50 to 100 uM after 24 hrs by Western blot analysis. It counts as functional, cell-based. The procedure, abridged:
as §1

Assay [18] has as its system MDA-MB-231. Description: Induction of apoptosis in human MDA-MB-231 ER-negative cells assessed as increase in cleaved caspase-3 levels at 25 to 50 uM after 24 hrs by Western blot analysis. It counts as functional, cell-based. The procedure, abridged:
as §1

Assay [19] deals with MDA-MB-231. Description: Induction of apoptosis in human MDA-MB-231 ER-negative cells assessed as decrease in Bcl-2 expression levels at 25 to 50 uM after 24 hrs by Western blot analysis. It counts as functional, cell-based. The procedure, abridged: as §1

Each structure is given as a SMILES string. The source made the active and inactive calls. No cut-off for these calls is given here.

`O=C(O[C@@H]1O[C@@H]2COC(=O)c3cc(O)c(O)c(O)c3-c3c(cc(O)c(O)c3O)C(=O)O[C@H]2[C@@H]2OC(=O)c3cc(O)c(O)c(O)c3-c3c(cc(O)c(O)c3O)C(=O)O[C@@H]12)c1cc(O)c(O)c(Oc2c(O)c(O)c(O)c3c2C(=O)O[C@H]2[C@@H]4OC(=O)c5cc(O)c(O)c(O)c5-c5c(cc(O)c(O)c5O)C(=O)O[C@H]4[C@@H](OC(=O)c4cc(O)c(O)c(O)c4)O[C@@H]2COC(=O)c2cc(O)c(O)c(O)c2-3)c1`: the result in the assay on MCF7 [1], with MDA-MB-231 [7], in the assay on MCF7 [9], with MCF7 [11], in the assay with MDA-MB-231 [12] and in the assay on MDA-MB-231 [13] was Active. Further, the result with MCF7 [14], with MDA-MB-231 [16], in the assay on MCF7 [17], with MDA-MB-231 [18] and with MDA-MB-231 [19] was Active. The Activity result in the assay with MDA-MB-231 [2] was “Dose-dependent effect”; in the assay with MCF7 [4] it was “Dose-dependent effect”; with MCF7 [6] it was 33.7%; in the assay on MDA-MB-231 [10], 40.7%. Further, the Bax/Bcl-2 ratio entry in the assay on MCF7 [3] and with MDA-MB-231 [15] was “Active” each time. Further, the viability at 100 µM is 63% with MDA-MB-231 [5] and 69% with MCF7 [8].

These data come from ChEMBL document CHEMBL4043193, “Cytotoxic effect of sanguiin H-6 on MCF-7 and MDA-MB-231 human breast carcinoma cells” (2017).
